From ChEMBL document CHEMBL1128709, “Discovery and structure-activity relationships of sulfonamide ETA-selective antagonists” (J Med Chem, 1995)

How the values were obtained:
[1] = molecular target: T1, Endothelin-1 receptor (Rattus norvegicus, UniProt P26684); test: Antagonism of [125 I]ET-1 binding to the rat endothelin receptor in vascular smooth muscle VSM-A10 cells.; format: cell-based
T1 sequence (P26684 whole entry): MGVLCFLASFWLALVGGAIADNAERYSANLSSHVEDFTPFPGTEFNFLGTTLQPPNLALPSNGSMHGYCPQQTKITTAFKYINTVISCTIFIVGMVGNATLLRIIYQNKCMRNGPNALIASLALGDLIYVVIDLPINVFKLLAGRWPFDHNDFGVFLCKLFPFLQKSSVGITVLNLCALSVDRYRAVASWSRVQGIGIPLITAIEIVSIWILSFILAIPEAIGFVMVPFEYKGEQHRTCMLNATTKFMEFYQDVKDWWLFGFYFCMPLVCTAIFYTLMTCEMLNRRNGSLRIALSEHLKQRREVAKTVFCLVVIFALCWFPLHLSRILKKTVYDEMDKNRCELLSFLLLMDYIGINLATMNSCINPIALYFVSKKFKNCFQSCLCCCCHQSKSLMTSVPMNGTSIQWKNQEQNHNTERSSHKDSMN

[2] = species on record: Oryctolagus cuniculus; test: In vitro functional antagonistic testing by obtaining ET-1 concentration response curves in rabbit carotid artery rings in the presence or absence of antagonist.
Summary of the method: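 Concentration-response curves to ET-1 in rabbit carotid artery rings. KB determined when at least 3 antagonist concentrations were tested; apparent KB calculated when only one concentration was used.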

[3] = species on record: Rattus norvegicus; test: Tested for antagonistic activity against ET-1 induced increase in intracellular [Ca2+] in VSM-A10 cells.; format: functional, cell-based
Summary of the method: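 A10 cells challenged with 3 nM ET-1; the rise in free intracellular Ca2+ was measured with and without compound. Values reported as IC50.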

Structure (SMILES) | IC50 [1] [µM] | Kb ([2]; read-out: KB app) [µM] | also measured
CCOC(=O)c1c(C)noc1NS(=O)(=O)c1cccc2c(N(C)C)cccc12 | 31 |  | 
CC(C)(C)c1cc(NS(=O)(=O)c2ccc(N)cc2)no1 | > 32 |  | 
Cc1noc(NC(=O)c2ccc(N)cc2)c1C | > 32 |  | 
Cc1noc(N(CC(=O)O)S(=O)(=O)c2ccc(N)cc2)c1C | > 32 |  | 
Cc1noc(NS(=O)(=O)c2ccc(NC(=O)Nc3ccccc3)cc2)c1C | 38 |  | 
Cc1noc(NS(=O)(=O)c2cccc3c(N)cccc23)c1C |  | > 10 | 
Nc1ccc(S(=O)(=O)Nc2cc(-c3ccccc3)on2)cc1 | > 32 |  | 
CN(C)c1cccc2c(S(=O)(=O)Nc3onc4c3CCCC4)cccc12 | 153 |  | 
Cc1noc(NS(=O)(=O)c2ccc(N)cc2)c1C [SULFISOXAZOLE] |  | > 100 | IC50 [3]: 40 µM
Nc1ccc(S(=O)(=O)Nc2nccs2)cc1 [SULFATHIAZOLE] | 69 |  | 
Cc1noc(NS(=O)(=O)c2cccc3c(N(C)C)cccc23)c1Cc1ccccc1 | 50 |  | 
Cc1cc(NS(=O)(=O)c2ccc(O)cc2)no1 |  | > 100 | 
Cc1noc(NS(=O)(=O)c2cccc3c(N(C)C)cccc23)c1C [BMS-182874] |  |  | Kb [2]: 0.52 µM
Cc1noc(NS(=O)(=O)c2cccc3c(N(C)C)cccc23)c1[N+](=O)[O-] | 17.3 | > 100 | 
Nc1ccc(S(=O)(=O)Nc2noc3c2CCCC3)cc1 | 32 |  | 
Cc1cc(NS(=O)(=O)c2ccc(N)cc2)on1 | 28 |  | 
Cc1onc(NS(=O)(=O)c2ccc(N)cc2)c1C [SULFATROXAZOLE] |  |  | IC50 [3]: 40 µM
CC(=O)N(c1onc(C)c1C)S(=O)(=O)c1ccc(N)cc1 [SULFISOXAZOLE ACETYL] | 13 |  | 
Cc1noc(NS(=O)(=O)c2ccc(NCC(=O)O)cc2)c1C | 12 |  | 
CC(=O)Nc1cccc2c(S(=O)(=O)Nc3onc(C)c3C)cccc12 |  |  | Kb [2]: 11 µM
CCCNc1ccc(S(=O)(=O)Nc2onc(C)c2C)cc1 | 27 | 40 | 
Cc1noc(NS(=O)(=O)c2ccc(O)cc2)c1C |  | > 100 | 
Cc1noc(NS(=O)(=O)c2ccc(NCc3ccccc3)cc2)c1C | 9.8 | 100 | 
Nc1ccc(S(=O)(=O)Nc2nncs2)cc1 | 57 |  | 
O=S(=O)(Nc1nccs1)c1ccc(O)cc1 | 30 |  | 
Cc1noc(N(C)S(=O)(=O)c2ccc(N)cc2)c1C | > 32 |  | 
Cc1noc(NS(=O)(=O)c2cccc3c(N(C)C)cccc23)c1-c1ccccc1 | 15.9 |  | 
CCCCN(CCCC)c1cccc2c(S(=O)(=O)Nc3onc(C)c3C)cccc12 | 15.9 |  | 
Cc1cc(NS(=O)(=O)c2ccc(N)cc2)no1 [SULFAMETHOXAZOLE] |  | > 100 | 
CC(=O)Nc1cccc2cc(S(=O)(=O)Nc3onc(C)c3C)ccc12 |  | 40 | 

Further lines, with some results ahead:

IC50 [1] [µM] | Structure (SMILES) | Kb ([2]; read-out: KB app) [µM] | also measured
2.1 | CCCNc1cccc(S(=O)(=O)Nc2onc(C)c2C)c1 |  | Kb [2]: 70 µM
0.13 | Cc1noc(NS(=O)(=O)c2cccc3c(N(C)C(C)C)cccc23)c1C |  | Kb [2]: 0.7 µM
0.29 | CCc1c(C)noc1NS(=O)(=O)c1cccc2c(N(C)C)cccc12 | 4 | 
3.05 | Cc1noc(NS(=O)(=O)c2cccc3c(NCCCCCc4ccccc4)cccc23)c1C |  | 
4.9 | Cc1cnoc1NS(=O)(=O)c1cccc2c(N(C)C)cccc12 |  | 
5.4 | Cc1noc(NS(=O)(=O)c2cccc(-c3ccccc3)c2)c1C |  | 
0.88 | Cc1noc(NS(=O)(=O)c2cccc3c(NC(=O)C(C)C)cccc23)c1C |  | 
0.27 | Cc1noc(NS(=O)(=O)c2cccc3c(N4CCCCC4=O)cccc23)c1C | 7 | 
2.89 | Cc1noc(NS(=O)(=O)c2cccc3c(C(C)(C)O)cccc23)c1C |  | 
2.8 | Cc1noc(NS(=O)(=O)c2cccc3c(CN(C)C)cccc23)c1C | 20 | 
7.8 | Cc1noc(NS(=O)(=O)c2cccc3c(O)cccc23)c1C | 100 | 
6.5 | Cc1noc(NS(=O)(=O)c2ccc(NC(=O)CN)cc2)c1C |  | 
7.8 | Cc1noc(NS(=O)(=O)c2cccc3c(NCCC(c4ccccc4)c4ccccc4)cccc23)c1C |  | 
0.08 | CCCCCNc1cccc2c(S(=O)(=O)Nc3onc(C)c3C)cccc12 |  | Kb [2]: 0.27 µM
1.17 | CCc1noc(NS(=O)(=O)c2cccc3c(N(C)C)cccc23)c1C | 3 | 
0.06 | Cc1onc(NS(=O)(=O)c2cccc3c(N(C)C)cccc23)c1C | 0.98 | 
0.13 | Cc1noc(NS(=O)(=O)c2cccc3c(N4CCCC4=O)cccc23)c1C |  | Kb [2]: 9.6 µM

IC50 [1] [µM] | Structure (SMILES) | Kb ([2]; read-out: KB app) [µM] | also measured
0.15 | Cc1noc(NS(=O)(=O)c2cccc3c(NC(=S)Nc4ccccc4)cccc23)c1C |  | Kb [2]: 13 µM
4.1 | Cc1noc(NS(=O)(=O)c2ccc(NC(=S)Nc3ccccc3)cc2)c1C |  | 
0.59 | Cc1noc(NS(=O)(=O)c2cccc3c(NCc4ccccc4)cccc23)c1C | 0.9 | 
0.66 | Cc1noc(NS(=O)(=O)c2ccc3cc(N)ccc3c2)c1C |  | Kb [2]: 43 µM
3.38 | COC(=O)c1cccc2c(S(=O)(=O)Nc3onc(C)c3C)cccc12 |  | 
0.13 | CNc1cccc2c(S(=O)(=O)Nc3onc(C)c3C)cccc12 |  | Kb [2]: 1.6 µM
7.8 | Cc1[n-][o+]c(NS(=O)(=O)c2cccc([N+](=O)[O-])c2)c1C |  | 
0.02 | Cc1noc(NS(=O)(=O)c2cccc3c(NC(C)C)cccc23)c1C |  | Kb [2]: 0.33 µM
0.03 | Cc1noc(NS(=O)(=O)c2cccc3c(N4CCCC4)cccc23)c1C |  | Kb [2]: 0.28 µM
8.9 | Cc1cc(NS(=O)(=O)c2cccc3c(N(C)C)cccc23)on1 |  | 
1.76 | Cc1noc(NS(=O)(=O)c2cccc3c(N4CCCCC4)cccc23)c1C | 4 | 
1 | Cc1noc(NS(=O)(=O)c2ccc(F)cc2)c1C | 40 | 
1.96 | Cc1noc(NS(=O)(=O)c2cccc3c(NCCCC(=O)O)cccc23)c1C | 30 | 
0.06 | CCNc1cccc2c(S(=O)(=O)Nc3onc(C)c3C)cccc12 |  | Kb [2]: 0.5 µM
1.4 | Cc1noc(NS(=O)(=O)c2cccc3ccc(N)cc23)c1C |  | 
0.4 | CCOC(=O)C(C)Nc1cccc2c(S(=O)(=O)Nc3onc(C)c3C)cccc12 (stereo not drawn) |  | Kb [2]: 3.1 µM
